Results: ChEMBL document CHEMBL1148723, “Structure-based rational design of beta-hairpin peptides from discontinuous epitopes of cluster of differentiation 2 (CD2) protein to modulate cell adhesion interaction” (J Med Chem, 2007)
Activity calls are given as the source filed them. No cut-off for these calls is given here. Peptide text beside a SMILES is read from it.

Assays:
Erythrocyte = assay: Inhibition of CD2-CD58 interaction assessed as inhibition of E-rosette formation between Jurkat cells and sheep RBCs at 200 uM; type: cell-based; set-up: Activity: scale not given: the % may be the effect or the level left
How it was run: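 E-rosetting: test peptide added first to AET-treated sheep red blood cells (CD58-expressing), then an equal amount of Jurkat T cells (CD2-expressing). Cells with five or more bound SRBCs scored as rosettes. Read-out is % inhibition of rosette formation versus untreated cells, mean of three independent experiments; anti-CD58 antibody as positive control.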

Jurkat [1] = assay: Inhibition of CD2-CD58 interaction assessed as inhibition of adhesion between Jurkat cells and Caco-2 cells; type: cell-based; details: Homo sapiens, dose or concentration not given here
How it was run: (§1)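 Lymphocyte–epithelial adhesion: peptide added to confluent Caco-2 monolayer (hCD58), then BCECF-labelled Jurkat cells (hCD2). 45 min at 37 °C, nonadherent cells washed off with PBS, bound Jurkat cells lysed with Triton X-100, lysate fluorescence read. Result expressed as % inhibition versus untreated, mean of three independent experiments.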

Jurkat [2] = assay: Inhibition of CD2-CD58 interaction assessed as inhibition of adhesion between Jurkat cells and Caco-2 cells at 90 uM; type: cell-based; details: Homo sapiens; how it was run: as §1
Jurkat (Homo sapiens) = assay: Inhibition of ICAM1-LFA1 mediated adhesion in Jurkat cells

With CC[C@H](C)[C@H](NC(=O)[C@H](CC(=O)O)NC(=O)[C@H](CC(=O)O)NC(=O)[C@@H](NC(=O)[C@H](CCCCN)NC(=O)[C@@H](N)Cc1c[nH]c2ccccc12)[C@@H](C)CC)C(=O)N[C@@H](CC(=O)O)C(=O)N[C@@H](CCCCN)C(=O)N[C@H](C(=O)N[C@@H](CC(=O)O)C(=O)N[C@@H](Cc1ccc(O)cc1)C(=O)N[C@H](C(=O)N[C@@H](CO)C(=O)N[C@H](C(=O)O)C(C)C)[C@@H](C)CC)[C@@H](C)O (H-WKIDDIDKTDYISV-OH) as the compound, how does the inhibition (Erythrocyte) read?
Its inhibition is 15%.

With CC[C@H](C)[C@H](N)C(=O)N[C@@H](CC(=O)O)C(=O)N[C@@H](CC(=O)O)C(=O)N[C@H](C(=O)N[C@@H](CCCCN)C(=O)N[C@@H](Cc1c[nH]c2ccccc12)C(=O)N[C@@H](CCC(=O)O)C(=O)N[C@@H](CCCCN)C(=O)N[C@H](C(=O)N[C@@H](CO)C(=O)N[C@H](C(=O)N[C@@H](Cc1ccc(O)cc1)C(=O)N[C@@H](CC(=O)O)C(=O)N[C@H](C(=O)O)[C@@H](C)O)[C@@H](C)CC)C(C)C)[C@@H](C)CC (H-IDDIKWEKVSIYDT-OH) as the compound, how does the inhibition (Jurkat [1]) read?
Its inhibition is 30%.

With CC[C@H](C)[C@@H]1NC(=O)[C@H](CC(=O)O)NC(=O)[C@H](CC(=O)O)NC(=O)[C@H]([C@@H](C)CC)NC(=O)[C@H](CCCCN)NC(=O)[C@H](N)C(C)(C)SSC[C@H](C(=O)O)NC(=O)[C@H](CO)NC(=O)[C@H]([C@@H](C)CC)NC(=O)[C@H](Cc2ccc(O)cc2)NC(=O)[C@H](CC(=O)O)NC(=O)[C@H]([C@@H](C)O)NC(=O)[C@H](CCCCN)NC(=O)[C@H](CC(=O)O)NC1=O as the compound, how does the inhibition (Erythrocyte) read?
Its inhibition is 25%.

Which inhibition (Erythrocyte) does the source give for CC[C@H](C)[C@H](NC(=O)[C@H](CCCCN)NC(=O)[C@@H](N)Cc1c[nH]c2ccccc12)C(=O)N[C@@H](CC(=O)O)C(=O)N[C@@H](CC(=O)O)C(=O)N[C@H](C(=O)N[C@H](C(=O)N[C@@H](CC(=O)O)C(=O)N[C@@H](Cc1ccc(O)cc1)C(=O)N[C@H](C(=O)N[C@@H](CO)C(=O)N[C@H](C(=O)O)C(C)C)[C@@H](C)CC)[C@@H](C)O)[C@@H](C)CC (H-WKIDDITDYISV-OH) here?
The inhibition was 35%.

With CC[C@H](C)[C@@H]1NC(=O)[C@H](CC(=O)O)NC(=O)[C@H](CC(=O)O)NC(=O)[C@H](N)C(C)(C)SSC[C@H](C(=O)O)NC(=O)[C@H](CC(=O)O)NC(=O)[C@H](Cc2ccc(O)cc2)NC(=O)[C@H]([C@@H](C)CC)NC(=O)[C@H](CO)NC(=O)[C@H](C(C)C)NC(=O)[C@H](CCCCN)NC(=O)[C@H](CCC(=O)O)NC(=O)[C@H](Cc2c[nH]c3ccccc23)NC(=O)[C@H](CCCCN)NC1=O as the compound, how does the inhibition (Erythrocyte) read?
The inhibition was 40%.

What about the inhibition (Jurkat [2]) of the same compound?
The inhibition was 50%.

And the Activity (Jurkat (Homo sapiens))?
The Activity was “inactive”.

CC[C@H](C)[C@@H]1NC(=O)[C@H](CC(=O)O)NC(=O)[C@H](CC(=O)O)NC(=O)[C@H](N)C(C)(C)SSC[C@@H](C(=O)O)NC(=O)[C@H](CC(=O)O)NC(=O)[C@H](Cc2ccc(O)cc2)NC(=O)[C@H]([C@@H](C)CC)NC(=O)[C@H](CO)NC(=O)[C@H](C(C)C)NC(=O)[C@H](Cc2c[nH]c3ccccc23)NC(=O)[C@H](CCCCN)NC1=O was tested. Which inhibition (Erythrocyte) did it give?
The inhibition was 30%.

For CC[C@H](C)[C@@H]1NC(=O)[C@H](CCCCN)NC(=O)[C@H](N)C(C)(C)SSC[C@H](C(=O)O)NC(=O)[C@H](CO)NC(=O)[C@H]([C@@H](C)CC)NC(=O)[C@H](Cc2ccc(O)cc2)NC(=O)[C@H](CC(=O)O)NC(=O)[C@H]([C@@H](C)O)NC(=O)[C@H]([C@@H](C)CC)NC(=O)[C@H](CC(=O)O)NC(=O)[C@H](CC(=O)O)NC1=O, which Activity (Erythrocyte) is on record?
Its Activity is 45%.

What about the inhibition (Jurkat [2]) of the same compound?
Its inhibition is 60%.

And the Activity (Jurkat (Homo sapiens))?
The Activity was “inactive”.
